The target of assay [1] is Tyrosine-protein kinase BTK (Homo sapiens, UniProt Q06187). In words: Inhibition of human recombinant full-length N-terminal His-tagged BTK expressed in baculovirus infected Sf9 insect cells measured after 60 mins by ADP-Glo kinase assay.
A short description of assay [2]: Antiproliferative activity against human Ramos cells measured after 48 hrs by CCK-8 assay. Format: functional, cell-based. In short, it runs like this: (§1)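 Cells seeded at 2000–3000 cells/well and kept one day at 37 °C, 5% CO₂ in RPMI1640 with 10% FBS. Viability was read by CCK-8 absorbance at 450 nm, and seeding was adjusted to give 0.5–1.2 absorbance. IC50 was derived by curve fitting.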

A short description of assay [3]: Antiproliferative activity against human Raji cells measured after 48 hrs by CCK-8 assay. Format: functional, cell-based. In short, it runs like this: as §1
For orientation: Tetrazolium assays rely on reduction of a dye to a coloured formazan, in cell work by metabolically active cells.

Assay [4] can be described thus: Cell cycle arrest in human Ramos cells assessed as accumulation at G0/G1 phase at 10 uM measured after 48 hrs by propidium iodide based flow cytometry (reference value: 39.95 %). In kind it is functional. In a few lines: (§2)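 Ramos cells at about 2 × 10⁵ cells/well were treated for 48 h, then fixed overnight in 70% ethanol at 4 °C. After a PBS wash they were stained with propidium iodide for 10 min under subdued light. Cell-cycle phase distribution was determined by flow cytometry.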

The nature of assay [5]: Cell cycle arrest in human Ramos cells assessed as accumulation at S phase at 10 uM measured after 48 hrs by propidium iodide based flow cytometry (reference value: 55.07 %). Format: functional. In a few lines:
as §2

A short description of assay [6]: Cell cycle arrest in human Ramos cells assessed as accumulation at G2/M phase at 10 uM measured after 48 hrs by propidium iodide based flow cytometry (reference value: 4.98 %). Format: functional. In short, it runs like this:
as §2
For orientation: In flow cytometry, cells or beads pass a laser one at a time.

Assay [7] relates to Ramos. In words: Induction of apoptosis in human Ramos cells assessed as viable cells at 10 uM measured after 48 hrs by Annexin V-FITC/propidium iodide based flow cytometry relative to control. Format: functional. In short, it runs like this: (§3)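 Ramos cells at 1–5 × 10⁵ cells/well were treated for 48 h in medium with 5% FBS, with a DMSO solvent control. They were […], stained with Annexin V-FITC/propidium iodide, and analysed by flow cytometry.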

Assay [8] has as its system Ramos. In words: Induction of apoptosis in human Ramos cells assessed as early apoptotic cells at 10 uM measured after 48 hrs by Annexin V-FITC/propidium iodide based flow cytometry relative to control. In kind it is functional. In a few lines: as §3
The test system of assay [9] is Ramos. The assay can be described thus: Induction of apoptosis in human Ramos cells assessed as necrotic cells at 10 uM measured after 48 hrs by Annexin V-FITC/propidium iodide based flow cytometry (reference value: 0.2 %). In kind it is functional. In short, it runs like this:
as §3

In assay [10] the test system is Ramos. In words: Induction of apoptosis in human Ramos cells assessed as viable cells at 1 uM measured after 48 hrs by Annexin V-FITC/propidium iodide based flow cytometry relative to control. Format: functional. Particulars: read-out: Activity. In short, it runs like this: as §3
The subject of assay [11] is Ramos. The assay can be described thus: Induction of apoptosis in human Ramos cells assessed as late apoptotic cells at 1 uM measured after 48 hrs by Annexin V-FITC/propidium iodide based flow cytometry relative to control. In kind it is functional. In short, it runs like this: as §3
A short description of assay [12]: Cell cycle arrest in human Ramos cells assessed as accumulation at G0/G1 phase at 1 uM measured after 48 hrs by propidium iodide based flow cytometry (reference value: 39.95 %). Format: functional. In a few lines: as §2
The nature of assay [13]: Cell cycle arrest in human Ramos cells assessed as accumulation at S phase at 1 uM measured after 48 hrs by propidium iodide based flow cytometry (reference value: 55.07 %). Format: functional. In a few lines: as §2
Assay [14] can be described thus: Cell cycle arrest in human Ramos cells assessed as accumulation at G2/M phase at 1 uM measured after 48 hrs by propidium iodide based flow cytometry (reference value: 4.98 %). In kind it is functional. In a few lines: as §2
Assay [15] is described as follows: Cell cycle arrest in human Ramos cells assessed as accumulation at G0/G1 phase at 5 uM measured after 48 hrs by propidium iodide based flow cytometry (reference value: 39.95 %). Format: functional. In a few lines: as §2
Assay [16] is described as follows: Cell cycle arrest in human Ramos cells assessed as accumulation at S phase at 5 uM measured after 48 hrs by propidium iodide based flow cytometry (reference value: 55.07 %). In kind it is functional. In a few lines: as §2
Assay [17] is described as follows: Cell cycle arrest in human Ramos cells assessed as accumulation at G2/M phase at 5 uM measured after 48 hrs by propidium iodide based flow cytometry (reference value: 4.98 %). Format: functional. In short, it runs like this:
as §2

The subject of assay [18] is Ramos. In words: Induction of apoptosis in human Ramos cells assessed as early apoptotic cells at 1 uM measured after 48 hrs by Annexin V-FITC/propidium iodide based flow cytometry relative to control. Format: functional. In a few lines:
as §3

In assay [19] the test system is Ramos. The assay can be described thus: Induction of apoptosis in human Ramos cells assessed as necrotic cells at 1 uM measured after 48 hrs by Annexin V-FITC/propidium iodide based flow cytometry (reference value: 0.2 %). In kind it is functional. In a few lines:
as §3

Assay [20] deals with Ramos. In words: Induction of apoptosis in human Ramos cells assessed as viable cells at 5 uM measured after 48 hrs by Annexin V-FITC/propidium iodide based flow cytometry relative to control. Format: functional. Conditions: read-out: Activity. In a few lines:
as §3

Assay [21] concerns Ramos. In words: Induction of apoptosis in human Ramos cells assessed as late apoptotic cells at 5 uM measured after 48 hrs by Annexin V-FITC/propidium iodide based flow cytometry relative to control. Format: functional. In a few lines: as §3
The test system of assay [22] is Ramos. In words: Induction of apoptosis in human Ramos cells assessed as early apoptotic cells at 5 uM measured after 48 hrs by Annexin V-FITC/propidium iodide based flow cytometry relative to control. In kind it is functional. In a few lines:
as §3

In assay [23] the test system is Ramos. In words: Induction of apoptosis in human Ramos cells assessed as necrotic cells at 5 uM measured after 48 hrs by Annexin V-FITC/propidium iodide based flow cytometry (reference value: 0.2 %). Format: functional. In a few lines:
as §3

Assay [24] relates to Ramos. The assay can be described thus: Induction of apoptosis in human Ramos cells assessed as late apoptotic cells at 10 uM measured after 48 hrs by Annexin V-FITC/propidium iodide based flow cytometry relative to control. Format: functional. In short, it runs like this:
as §3

As usually defined, the IC50 is the concentration needed to halve the response being measured.

Chain of Tyrosine-protein kinase BTK (Q06187 whole entry): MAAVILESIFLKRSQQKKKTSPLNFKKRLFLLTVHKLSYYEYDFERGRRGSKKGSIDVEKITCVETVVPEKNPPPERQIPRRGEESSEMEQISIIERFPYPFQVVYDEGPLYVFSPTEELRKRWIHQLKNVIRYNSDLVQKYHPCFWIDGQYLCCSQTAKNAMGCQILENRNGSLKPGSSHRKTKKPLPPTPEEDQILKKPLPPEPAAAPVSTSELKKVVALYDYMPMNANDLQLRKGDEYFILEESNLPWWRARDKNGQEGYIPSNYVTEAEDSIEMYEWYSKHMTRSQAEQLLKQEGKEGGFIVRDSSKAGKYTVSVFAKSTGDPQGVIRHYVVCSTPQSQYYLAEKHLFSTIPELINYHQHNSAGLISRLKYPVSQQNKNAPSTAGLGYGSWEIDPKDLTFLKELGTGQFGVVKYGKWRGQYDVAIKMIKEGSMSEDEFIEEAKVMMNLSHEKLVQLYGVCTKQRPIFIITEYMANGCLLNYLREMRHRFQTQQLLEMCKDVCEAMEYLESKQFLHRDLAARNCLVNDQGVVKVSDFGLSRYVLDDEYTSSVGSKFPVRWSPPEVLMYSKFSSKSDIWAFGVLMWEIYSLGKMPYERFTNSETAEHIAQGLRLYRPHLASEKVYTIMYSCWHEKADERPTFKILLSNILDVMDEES

Take `C=CC(=O)Nc1cccc(Nc2nc(Nc3ccc(CP(=O)(OCC)N4CCOCC4)cc3)ncc2Cl)c1` (stereo not drawn): the IC50 is 0.112 µM in assay [1], 27.4 µM in [2] and 7.71 µM in assay [3].

`C=CC(=O)N1CCC[C@@H](n2nc(-c3ccc(Oc4ccccc4)cc3)c3c(N)ncnc32)C1` [IBRUTINIB]: the Activity in [4] stood at 43.2%; in [5], 50.2%; in [6] it was 6.57%; in the assay on Ramos [7], 52%; in the assay with Ramos [8], 37%; in the assay on Ramos [9], 0.1%.

With `C=CC(=O)Nc1cccc(Nc2nc(Nc3ccc(OCCCP(=O)(OCC)N4CCOCC4)cc3)ncc2Cl)c1` (stereo not drawn), the figures for the concentration for half-maximal inhibition (IC50) in assay [1], in assay [2] and in assay [3] were 0.00082 µM, 3.17 µM and 6.69 µM, respectively. Besides, the viability at 1 µM in the assay on Ramos [10] is 50.9%. The Activity in the assay on Ramos [11] was found to be 5.9%; in assay [12], 36.9%; in assay [13], 55.4%; in [14], 7.68%; in [15], 36.4%; in assay [4] it was 38%. For the same molecule, the Activity in [16] was found to be 54.3%; in assay [5], 50.8%; in assay [17], 9.29%; in [6], 11.2%; with Ramos [18] it was 27.7%; in the assay with Ramos [19], 15.6%. In addition, the Activity is reported as 7.5% with Ramos [21], 37.6% in the assay on Ramos [22] and 14.7% with Ramos [23]. Further, the viability at 5 µM with Ramos [20] is 40.2%.

Turning to `C=CC(=O)Nc1cccc(Nc2nc(Nc3ccc(CP(=O)(OCC)OCC)cc3)ncc2F)c1`, the half-inhibitory concentration (IC50) stood at 0.0321 µM in assay [1], 9.36 µM in [2] and 34.9 µM in assay [3].

As for `C=CC(=O)Nc1cccc(Nc2nc(Nc3ccc(OCCOC)cc3)ncc2F)c1` [SPEBRUTINIB], the Activity in assay [4] stood at 31%; in assay [5], 47.9%; in assay [6], 20.9%; in the assay on Ramos [24], 20.4%; in the assay on Ramos [8], 21.1%; with Ramos [9] it was 4.3%. For the same molecule, the viability at 10 µM with Ramos [7] (Homo sapiens, Ramos, 48 h, read-out: Activity) was found to be 54.2%.

With `C=CC(=O)Nc1cccc(Nc2nc(Nc3ccc(CP(=O)(OCC)OCC)cc3)ncc2Cl)c1`, the IC50 in assay [1] is 0.00123 µM; in [2] it was 11.7 µM; in [3] it was 13.5 µM.

Regarding `C=CC(=O)Nc1cccc(Nc2nc(Nc3ccc(OCCCP(=O)(OCC)OCC)cc3)ncc2F)c1`, the half-inhibitory concentration (IC50) in assay [1] came to 0.0216 µM; in assay [2] it was 11.5 µM; in assay [3], 16.4 µM.

Turning to `C=CC(=O)Nc1cccc(Nc2nc(Nc3ccc(OCCCP(=O)(OCC)OCC)cc3)ncc2Cl)c1`, the half-inhibitory concentration (IC50) in assay [1] is 0.0106 µM; in [2], 5.4 µM; in [3] it was 6.07 µM.
